Tests used:
[1] = organism: Rattus norvegicus; assay: Separation of antifertility from estrogenic activity in rats was measured; type: functional
[2] = molecular target: Estrogen receptor (Rattus norvegicus) (UniProt P06211+Q62986)
[3] = organism: Rattus norvegicus; assay: Antifertility activity measured as minimum protective dose for prevention of pregnancy in rats; type: functional; parameters: unit not given here
Outline: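 Oral dosing in adult cycling female rats selected in the proestrous phase, 10 animals per dose, with treatment starting on the day of proestrus.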

| SMILES | Separation [1] | Estrogenic potency [2] | Antifertility potency [3] |
| --- | --- | --- | --- |
| C#C[Si](C#C[C@]1(O)CC[C@H]2[C@@H]3CCc4cc(O)ccc4[C@H]3CC[C@@]21C)(CC)CC | 16 | 37 | 600 |
| CCC[Si](C#C[C@]1(O)CC[C@H]2[C@@H]3CCc4cc(O)ccc4[C@H]3CC[C@@]21C)(CCC)CCC | 8 | 25 | 200 |
| C[C@]12CC[C@@H]3c4ccc(O)cc4CC[C@H]3[C@@H]1CC[C@@]2(O)C#C[Si](C)(C)c1ccccc1 | 4.7 | 7 | 33 |
| CCCC[Si](C#C[C@]1(O)CC[C@H]2[C@@H]3CCc4cc(O)cc(C(C)=O)c4[C@H]3CC[C@@]21C)(CCCC)CCCC | – | 4 | 0 |
| CCCC[Si](C)(C)C#C[C@]1(O)CC[C@H]2[C@@H]3CCc4cc(O)ccc4[C@H]3CC[C@@]21C | 15 | 20 | 300 |
| C[C@]12CC[C@@H]3c4ccc(O)cc4CC[C@H]3[C@@H]1CC[C@@]2(O)C#C[Si](C)(C)CCl | 9 | 17 | 150 |
| C[C@]12CC[C@@H]3c4ccc(O)cc4CC[C@H]3[C@@H]1CC[C@@]2(O)/C=C/[Si](C)(C)C | – | 0.2 | 0 |
| C[C@]12CC[C@@H]3c4ccc(O)cc4CC[C@H]3[C@@H]1CC[C@@]2(O)C#C[Si](C)(C)CCCCl | 8 | 25 | 200 |
| C=C([C@]1(O)CC[C@H]2[C@@H]3CCc4cc(O)ccc4[C@H]3CC[C@@]21C)[Si](CCC)(CCC)CCC | 4 | 0.5 | 2 |
| CC[SiH](C#C[C@]1(O)CC[C@H]2[C@@H]3CCc4cc(O)ccc4[C@H]3CC[C@@]21C)CC | 21 | 29 | 600 |
| C[C@]12CC[C@@H]3c4ccc(O)cc4CC[C@H]3[C@@H]1CC[C@@]2(O)C#C[Si](C)(CCl)CCl | 4 | 39 | 150 |
| CC[Si](C#C[C@]1(O)CC[C@H]2[C@@H]3CCc4cc(O)ccc4[C@H]3CC[C@@]21C)(CC)CC | 16 | 37 | 600 |
| CC[Si](C#C[C@]1(OC(=O)n2ccnc2)CC[C@H]2[C@@H]3CCc4cc(OC)ccc4[C@H]3CC[C@@]21C)(CC)CC | – | 3 | – |
| CC[Si](C)(C#C[C@]1(O)CC[C@H]2[C@@H]3CCc4cc(O)ccc4[C@H]3CC[C@@]21C)CC | 15 | 40 | 600 |
| CC[Si](/C=C/[C@]1(O)CC[C@H]2[C@@H]3CCc4cc(O)ccc4[C@H]3CC[C@@]21C)(CC)CC | 30 | 0.04 | 1.31 |
| CC[Si]1(C#C[C@]2(O)CC[C@H]3[C@@H]4CCc5cc(O)ccc5[C@H]4CC[C@@]32C)CCCC1 | 4.2 | 120 | 500 |
| C=CC[Si](C#C[C@]1(O)CC[C@H]2[C@@H]3CCc4cc(O)ccc4[C@H]3CC[C@@]21C)(CC)CC | 7 | 44 | 300 |
| CC[Si]1(C#C[C@]2(O)CC[C@H]3[C@@H]4CCc5cc(O)ccc5[C@H]4CC[C@@]32C)CCCCC1 | 2.4 | 85 | 200 |
| C=C[Si](C)(C#C[C@]1(O)CC[C@H]2[C@@H]3CCc4cc(O)ccc4[C@H]3CC[C@@]21C)CC (some centres not stated) | 11 | 28 | 300 |
| C[C@]12CC[C@@H]3c4ccc(O)cc4CC[C@H]3[C@@H]1CC[C@@]2(O)C#C[Si](C)(C)CCC(F)(F)F | 8 | 19 | 150 |
| C[C@]12CC[C@@H]3c4ccc(O)cc4CC[C@H]3[C@@H]1CC[C@@]2(O)C#C[Si](C)(C)C(Cl)Cl | 17 | 18 | 300 |
| CC(Cl)[Si](C)(C)C#C[C@]1(O)CC[C@H]2[C@@H]3CCc4cc(O)ccc4[C@H]3CC[C@@]21C (some centres not stated) | 7 | 45 | 300 |
| CC(C)(C)[Si](C)(C)C#C[C@]1(O)CC[C@H]2[C@@H]3CCc4cc(O)ccc4[C@H]3CC[C@@]21C | 30 | 20 | 600 |
| CC[Si](C#C[C@]1(O)CC[C@H]2[C@@H]3CCc4cc(O)ccc4[C@H]3CC[C@@]21C)(C#C[C@]1(O)CC[C@H]2[C@@H]3CCc4cc(O)ccc4[C@H]3CC[C@@]21C)CC | – | 8 | 0 |

| SMILES | Separation [1] | Estrogenic potency [2] | Antifertility potency [3] |
| --- | --- | --- | --- |
| C=C([C@]1(O)CC[C@H]2[C@@H]3CCc4cc(O)ccc4[C@H]3CC[C@@]21C)[Si](CC)(CC)CC | 8 | 0.5 | 4 |
| C[C@]12CC[C@@H]3c4ccc(O)cc4CC[C@H]3[C@@H]1CC[C@@]2(O)C#C[Si](C)(C)CCC#N | 8 | 37 | 300 |
| CCC[Si](C)(C)C#C[C@]1(O)CC[C@H]2[C@@H]3CCc4cc(O)ccc4[C@H]3CC[C@@]21C | 14 | 22 | 300 |
| CC(C)(C)C#C[C@]1(O)CC[C@H]2[C@@H]3CCc4cc(O)ccc4[C@H]3CC[C@@]21C | 14 | 0.07 | 1 |
| C=C([C@]1(O)CC[C@H]2[C@@H]3CCc4cc(O)ccc4[C@H]3CC[C@@]21C)[Si](C)(C)C | 5 | 0.4 | 2 |
| C[C@]12CC[C@@H]3c4ccc(O)cc4CC[C@H]3[C@@H]1CC[C@@]2(O)C#C[Si]1(C)CCCCC1 | 10 | 25 | 250 |
| CC[Si](C#C[C@]1(O)CC[C@H]2[C@@H]3CCc4cc(O)ccc4[C@H]3CC[C@@]21C)(CC)C(C)(C)C | 10 | 31 | 300 |
| CCC[Si](C=C[C@]1(O)CC[C@H]2[C@@H]3CCc4cc(O)ccc4[C@H]3CC[C@@]21C)(CCC)CCC | – | 0.05 | 0 |
| CC[Si](C#C[C@]1(O)CC[C@H]2[C@@H]3CCc4cc(O)ccc4[C@H]3CC[C@@]21C)(CC)c1ccccc1 | 10 | 17 | 150 |
| C[C@]12CC[C@@H]3c4ccc(O)cc4CC[C@H]3[C@@H]1CC[C@@]2(O)C#C[Si](c1ccccc1)(c1ccccc1)c1ccccc1 | – | 0.5 | 0 |
| CC[Si](C#C[C@]1(O)CC[C@H]2[C@@H]3CCc4cc(OC(C)=O)ccc4[C@H]3CC[C@@]21C)(CC)CC | – | 34 | 600 |
| C#C[C@]1(O)CC[C@H]2[C@@H]3CCc4cc(O)ccc4[C@H]3CC[C@@]21C [ETHINYL ESTRADIOL] | – | – | 100 |
| C[C@]12CC[C@@H]3c4ccc(O)cc4CC[C@H]3[C@@H]1CC[C@@]2(O)C#C[Si](C)(C)Cc1ccccc1 | 25 | 12 | 300 |
| C=CC[Si](C)(C)C#C[C@]1(O)CC[C@H]2[C@@H]3CCc4cc(O)ccc4[C@H]3CC[C@@]21C | 10 | 24 | 250 |
| CC[Si](/C=C\[C@]1(O)CC[C@H]2[C@@H]3CCc4cc(O)ccc4[C@H]3CC[C@@]21C)(CC)CC | 20 | 0.5 | 10 |
| CCC(C)[Si](C)(C)C#C[C@]1(O)CC[C@H]2[C@@H]3CCc4cc(O)ccc4[C@H]3CC[C@@]21C (some centres not stated) | 15 | 20 | 300 |
| C[C@]12CC[C@@H]3c4ccc(O)cc4CC[C@H]3[C@@H]1CC[C@@]2(O)/C=C\[Si](C)(C)C | 10 | 0.5 | 5 |
| CCCC(=O)Oc1ccc2c(c1)CC[C@@H]1[C@@H]2CC[C@@]2(C)[C@H]1CC[C@@]2(O)C#C[Si](CC)(CC)CC | – | 35 | 300 |
| C[C@]12CC[C@@H]3c4ccc(O)cc4CC[C@H]3[C@@H]1CC[C@@]2(O)C#C[Si](C)(C)C | 4.7 | 7 | 33 |
| CCCC[Si](C#C[C@]1(O)CC[C@H]2[C@@H]3CCc4cc(O)ccc4[C@H]3CC[C@@]21C)(CCCC)CCCC | – | 2.5 | 0 |
| C[C@]12CC[C@@H]3c4ccc(O)cc4CC[C@H]3[C@@H]1CC[C@@]2(O)C#C[Si](C)(C)CBr | 7.4 | 27 | 200 |
| CCCC(=O)Oc1ccc2c(c1)CC[C@@H]1[C@@H]2CC[C@@]2(C)[C@H]1CC[C@]2(C#C[Si](CC)(CC)CC)OC(=O)CCC | – | 4 | 40 |
| CC[Si](C#C[C@]1(O)CC[C@H]2[C@@H]3CCc4cc(OC5CCCC5)ccc4[C@H]3CC[C@@]21C)(CC)CC | – | 24 | 300 |

— ChEMBL document CHEMBL1123923, “Steroidal silicon side-chain analogues as potential antifertility agents” (1987)
